Laboratory results: ChEMBL document CHEMBL3808291, “Bifunctional Peptide-Based Opioid Agonist-Nociceptin Antagonist Ligands for Dual Treatment of Acute and Neuropathic Pain” (J Med Chem, 2016)
Calls of active or inactive are those of the source. Numbered stars: 1 amine (or outer) side, 2 acyl side, 3 side chain; on linkers, the order of the positions; unused ones are H or OH. Square brackets hold non-standard residues; d marks the D form. Peptide text beside a SMILES is read from it. X1 = O=C1[C@@H](N[*:1])Cc2ccccc2CN1CCC(=O)[*:2]; Dmt = Cc1cc(O)cc(C)c1C[C@H](N)C(=O)O

What was measured:
Mus musculus [1] = test: Antiallodynic activity in albino Swiss CD1 IGS mouse model of streptozocin-induced type1 diabetic neuropathic pain assessed as increase in mechanical threshold for paw withdrawal at 0.005 nmol, it administered on day 10 after STZ injection measured at 30 mins post dose by Von Frey test; format: functional, organism-based
Procedure, shortened: (§1)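 Male CD-1 mice (30–35 g). CCI: sciatic constriction injury, tested on days 7–16 after surgery. STZ diabetes: single ip streptozocin 200 mg/kg; mice with glucose >300 mg/dL included, tested on day 10. Drug in water for injection, given it (5 µL, L5–L6 lumbar puncture) to conscious mice. von Frey (cutoff 6 g) or cold plate (2 °C, 30 s cutoff, paw lift) at 30, 90, 180 min; 6–8 mice/group.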

[2] = Passive permeability of compound at 500 uM after 4 hrs by BBB-PAMPA; format: ADME; settings: read-out: permeability
Procedure, shortened: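 BBB-PAMPA with porcine brain polar lipids; compound at 500 µM in donor compartment in system solution containing 20% 1-propanol; 4 h at room temperature in humidified box, 25 µm unstirred water layer. Quantified by RP-HPLC, identity by MALDI-TOF; effective permeability and % transport calculated.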

Mus musculus [3] = test: Antinociceptive activity in C57BL6 mouse model of acute pain assessed as increase in withdrawal latency from radiant heat source at 31 to 61 nmol/kg, iv measured after 180 to 240 mins by tail flick assay relative to control; format: functional
Procedure, shortened: (§2)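 Male C57BL6 mice (20–25 g); compound or saline given iv into tail vein (po also tested). Radiant heat on ventral tail, latency to withdrawal/shaking recorded at baseline and 5, 15, 30, 60, 120 min (later points also reported); normalized as %MPE; 8–10 mice per group.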

Mus musculus [4] = test: Antinociceptive activity in C57BL6 mouse model of acute pain assessed as increase in withdrawal latency from radiant heat source at 61 to 196 nmol/kg, po measured after 5 to 120 mins by tail flick assay relative to control; format: functional; procedure, shortened: as §2
Mus musculus [5] = test: Antiallodynic activity in albino Swiss CD1 IGS mouse model of chronic constriction injury-induced neuropathic pain assessed as increase in mechanical threshold for paw withdrawal at 0.0005 nmol, it administered on day 7 to 16 after CCI surgery measured 180 mins post dose by Von Frey test; format: functional, organism-based; procedure, shortened: as §1
Mus musculus [6] = test: Antihyperalgesic activity in albino Swiss CD1 IGS mouse model of chronic constriction injury-induced neuropathic pain assessed as increase in paw withdrawal latency at 0.0005 nmol, it administered on day 7 to 16 after CCI surgery measured 180 mins post dose by cold plate test; format: functional, organism-based; procedure, shortened: as §1
Mus musculus [7] = test: Neurotoxicity in intrathecally dosed albino Swiss CD1 IGS mouse assessed as motor impairment measured after 15 to 120 mins post dose by rotarod test; format: toxicity, organism-based; settings: in vivo, icv_or_intrathecal
Procedure, shortened: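 Intrathecal dosing (water for injection, 5 µL) to male CD-1 mice. After three training sessions, mice placed on accelerating rod (2 to 40 rpm over 300 s cutoff); tested 15 and 120 min after injection.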

Mus musculus [8] = test: Antiallodynic activity in albino Swiss CD1 IGS mouse model of streptozocin-induced type1 diabetic neuropathic pain assessed as increase in mechanical threshold for paw withdrawal at 0.005 nmol, it administered on day 10 after STZ injection measured at 180 mins post dose by Von Frey test; format: functional, organism-based; procedure, shortened: as §1
Mus musculus [9] = test: Antihyperalgesic activity in albino Swiss CD1 IGS mouse model of streptozocin-induced type1 diabetic neuropathic pain assessed as increase in paw withdrawal latency at 0.005 nmol, it administered on day 10 after STZ injection measured at 180 mins post dose by […]; format: functional, organism-based; procedure, shortened: as §1
Rattus norvegicus [10] = test: Induction of respiratory depression in Sprague-Dawley rat at 6 nmol/kg, iv after 5 to 120 mins by plethysmography method; format: organism-based; settings: in vivo
Procedure, shortened: (§3)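 Male Sprague–Dawley rats (250–350 g) with implanted catheter and intraperitoneal temperature transmitter, dosed iv at T0; 0.9% NaCl as control; N = 6/group. Whole-body barometric plethysmography, ~60 s records at −30, −15, −5, 5–120 min.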

Rattus norvegicus [11] = test: Reduction in expiratory time in Sprague-Dawley rat at 6 nmol/kg, iv after 5 to 120 mins by plethysmography method; format: organism-based; settings: in vivo; procedure, shortened: as §3
Rattus norvegicus [12] = test: Reduction in tidal volume in Sprague-Dawley rat at 6 nmol/kg, iv after 5 to 120 mins by plethysmography method; format: organism-based; settings: in vivo; procedure, shortened: as §3

Structure (SMILES): CC[C@H](C)[C@H](NC(=O)[C@H](CCCNC(=N)N)NC(=O)[C@H](Cc1ccc(O)cc1)NC(=O)[C@H](Cc1ccc(O)cc1)NC(=O)[C@H](CCCNC(=N)N)NC(=O)CCN1Cc2ccccc2C[C@H](NC(=O)[C@@H](CCCNC(=N)N)NC(=O)[C@@H](N)Cc2c(C)cc(O)cc2C)C1=O)C(=O)N[C@@H](CCCCN)C(N)=O (H-[Dmt][dR][X1]RYYRIK-NH2)
- Activity (Mus musculus [1]): Active
- Papp at 4 h, 500 µM [2]: 0.11 ×10⁻⁶ cm/s
- MPE (Mus musculus [3]): 100%
- MPE (Mus musculus [4]): <5%
- Activity (Mus musculus [5]): Active
- Activity (Mus musculus [6]): Active
- Activity (Mus musculus [7]): Non-toxic
- Activity (Mus musculus [8]): inactive
- Activity (Mus musculus [9]): Active
- Activity (Rattus norvegicus [10]): Non-toxic
- Activity (Rattus norvegicus [11]): Non-toxic
- Activity (Rattus norvegicus [12]): Non-toxic
